Measured values reported in PubChem BioAssay.
The source made the active and inactive calls.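 How the source made its calls, unless noted: active means NADPH fluorescence slope more negative than the mean of all samples by about 3 SD, 99.7% confidence; inactive means the rest.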

Experiments:
[1] = inhibitors of TNFa-induced NFkB p65 translocation, primary screen, imaging, HUVEC, MLSMR starter and 10KST1 sets (AID 438;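 active means inhibition above 20% together with a positive visual image hit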;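 further: compound added about 3h40 before a 20 min TNFalpha stimulation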;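 on inhibition: signal is the nuclear over cytoplasmic p65 intensity ratio per well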); details: HUVEC TNFa-induced p65 nuclear translocation; cell count: measured here: nuclei count (cytotoxicity indicator), at 2.08 µM; inhibition: at 2 µM, stronger effect = higher value, 0% TNFa-plus-vehicle, 100% no-TNFa wells
[2] = reduction of polyQ htt aggregates in cells – imaging, exon1htt(103Q)mCFP cells, high-content imaging, primary screen (AID 483;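 active means visual image review flags a hit and inhibition of aggregation exceeds 20%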;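 further: compound exposure lasted 3 days before fixation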;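 on nuclei count: percent of the per-plate median nuclei count of sample wells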); details: exon1htt(103Q)mCFP cell line, aggregate imaging, at 2 µM; inhibition of aggregation: stronger effect = higher value; nuclei count: measured here: cell count, toxicity
[3] = endothelial E-selectin expression blockers – imaging, HUVEC, immunofluorescence, MLSMR starter and 10KST1 sets, primary screen (AID 487;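 active means visually confirmed hit in the image check and inhibition above 20%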;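 on inhibition: signal is fraction of cell area covered by stained E-selectin grains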;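 on nuclei count: 100% = median nuclei count of all wells on the same plate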); details: HUVEC TNFalpha-induced E-selectin immunofluorescence imaging, at 2 µM; inhibition: stronger effect = higher value; nuclei count: measured here: cell number, toxicity
[4] = molecular target: Voltage-gated potassium channel subunit beta-2 (Rattus norvegicus) (UniProt P62483); assay: inhibitors of rat Kvbeta2 reductase activity – biochemical, NADPH fluorescence, primary screen (AID 622;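 active means fluorescence slope higher than the sample average by over 3 SD, cut at about -0.22 in these data, passing the limit was not always enough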;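 further: slope of raw intensity against log time taken from 70 to 1610 s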); details: recombinant KvBeta, 4-cyanobenzaldehyde reduction, at 10 µM, stronger effect = higher value
Chain of Voltage-gated potassium channel subunit beta-2 (Rattus norvegicus) (P62483 whole entry, looked up): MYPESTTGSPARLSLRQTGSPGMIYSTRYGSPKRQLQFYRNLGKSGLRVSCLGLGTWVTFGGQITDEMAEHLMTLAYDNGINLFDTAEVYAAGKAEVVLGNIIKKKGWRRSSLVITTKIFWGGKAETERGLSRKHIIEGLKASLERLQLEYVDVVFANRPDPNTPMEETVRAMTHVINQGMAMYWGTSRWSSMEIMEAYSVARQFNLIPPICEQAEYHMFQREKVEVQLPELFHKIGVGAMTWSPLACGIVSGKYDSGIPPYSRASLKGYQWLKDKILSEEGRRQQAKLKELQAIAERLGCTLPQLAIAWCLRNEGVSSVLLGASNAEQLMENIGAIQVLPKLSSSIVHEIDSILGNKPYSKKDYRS

[5] = molecular target: Voltage-gated potassium channel subunit beta-2 (Rattus norvegicus) (UniProt P62483); assay: enhancers of rat Kvbeta2 NADPH turnover – biochemical, NADPH fluorescence, primary screen (AID 623); details: Recombinant KvBeta, NADPH fluorescence decrease slope, 10 min; at 10 µM; stronger effect = lower value;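 further: fluorescence intensity change per second fitted from 20 to 320 s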
[6] = molecular target: Muscarinic acetylcholine receptor M4 (Homo sapiens) (UniProt P08173); assay: M4-linked GIRK flux change, two-sided – cell-based, HEK293 M4/GIRK, thallium flux, BTC-AM, M4 allosteric agonist project, primary screen (AID 625;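 active means fluorescence slope after compound addition differing from the mean of all tested samples at 99.7% confidence, mostly higher but some lower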;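 further: thallium influx through GIRK channels coupled to M4 in HEK293 cells with BTC-AM dye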); details: at 10 µM, actives lie on both sides
Chain of Muscarinic acetylcholine receptor M4 (Homo sapiens) (P08173 whole entry, looked up): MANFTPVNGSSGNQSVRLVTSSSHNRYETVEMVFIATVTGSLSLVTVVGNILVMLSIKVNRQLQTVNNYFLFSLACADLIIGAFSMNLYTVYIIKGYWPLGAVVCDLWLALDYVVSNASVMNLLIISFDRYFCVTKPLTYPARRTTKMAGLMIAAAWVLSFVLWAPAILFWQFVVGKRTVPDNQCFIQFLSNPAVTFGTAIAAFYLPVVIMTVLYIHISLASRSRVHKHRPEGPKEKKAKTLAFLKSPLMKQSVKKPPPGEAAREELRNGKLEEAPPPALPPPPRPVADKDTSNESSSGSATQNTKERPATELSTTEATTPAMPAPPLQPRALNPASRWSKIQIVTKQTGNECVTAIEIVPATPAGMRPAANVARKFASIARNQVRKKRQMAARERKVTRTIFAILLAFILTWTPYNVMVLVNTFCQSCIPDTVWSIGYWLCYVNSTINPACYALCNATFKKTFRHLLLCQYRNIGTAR
Method in brief: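 Material: HEK293 cells with M4 receptor and GIRK channels; Times: cells overnight at 37 °C, BTC-AM loading 1 h, reads 2 min total; Technique: kinetic BTC-AM fluorescence sampled at 1 Hz, 10 s pre-addition baseline; Read-out basis: slope over 15–24 s of trace normalized to starting intensity; Controls: carbachol positive, DMSO negative.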

[7] = blockers of RIG-like receptor reporter activation – cell-based, Sendai virus stimulus, luciferase, 10K MLSCN set, TLR/RLR signaling modifier project, primary screen (AID 602276;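 active means inhibition at or above 50% at 10 µM; inactive means inhibition below 50%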;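 further: firefly luciferase from ISG56 promoter only with Renilla not read in this screen; 0% = Sendai virus plus DMSO and 100% = medium plus DMSO without virus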); details: HEK293 RL24 IRF3 luciferase reporter, at 10 µM, stronger effect = higher value
[8] = TLR3 IRF3 reporter activation blockers – cell-based, poly I:C stimulus, luciferase, 10K MLSCN set, primary screen (AID 602277;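 active means inhibition of the reporter signal at or above 50%; inactive means inhibition below 50%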); details: HEK293-TLR3 RL24 IRF3 luciferase reporter, at 10 µM, stronger effect = higher value

| SMILES | cell count [1] | inhibition [1] | inhibition of aggregation [2] | nuclei count [2] [%] | inhibition [3] | nuclei count [3] [%] | fluorescence slope [4] | NADPH fluorescence slope [5] | fluorescence slope [6] | inhibition [7] | inhibition [8] |
| --- | --- | --- | --- | --- | --- | --- | --- | --- | --- | --- | --- |
| CC(=O)c1c(C)[nH]c(C(=O)NC2=NCCS2)c1C | 459 | -9.6% (inactive) | 15.8% (inactive) | 61.1 | 23.6% (inactive) | 95.2 | -0.571 (inactive) | -1.9e-05 (inactive) | 0.00678 (inactive) | -2.52% (inactive) | -11.8% (inactive) |
| CCC1C(=O)n2nc(-c3ccccc3)cc2N=C1C (stereo not drawn) | 330 | 0% (inactive) | -7.3% (inactive) | 102 | -4.1% (inactive) | 114 | -0.506 (inactive) | -4.6e-05 (inactive) | 0.006 (inactive) | -22% (inactive) | -37% (inactive) |
| Nc1nc2sc3c(c2c(=O)s1)CCCC3 | 194 | 0.2% (inactive) | -15.1% (inactive) | 55.3 | 18.8% (inactive) | 90.7 | -0.525 (inactive) | -0.0002 (inactive) | 0.00365 (inactive) | -10.3% (inactive) | -23.7% (inactive) |
| c1ccc(CCc2nn3c(Cn4cnc5ccccc54)nnc3s2)cc1 | 598 | -3.3% (inactive) | -18% (inactive) | 100 | -29.5% (inactive) | 97.5 | -0.53 (inactive) | 2.5e-05 (inactive) | 0.00554 (inactive) | 14.9% (inactive) | -3.65% (inactive) |
| Nc1ccc(Sc2nnnn2-c2ccccc2)c(Cl)c1 | 312 | -5.1% (inactive) | 8% (inactive) | 108 | -4% (inactive) | 78.5 | -0.468 (inactive) | -3.4e-05 (inactive) | 0.00613 (inactive) | 8.66% (inactive) | 13% (inactive) |
| Cc1ccc(OCC(O)Cn2c(=N)n(CCN3CCCCC3)c3ccccc32)cc1 (stereo not drawn) | 277 | 4.5% (inactive) | 2.3% (inactive) | 63.4 | -6.5% (inactive) | 96.8 | -0.381 (inactive) | -4.1e-05 (inactive) | 0.00474 (inactive) | -33.6% (inactive) | 62.2% (active) |
| CCc1cc2c(NCCC(=O)O)nc(C)nc2s1 | 222 | -13.7% (inactive) | 13.8% (inactive) | 79 | -7.8% (inactive) | 104 | -0.575 (inactive) | -4e-05 (inactive) | 0.00598 (inactive) | 2.05% (inactive) | 15.1% (inactive) |
| Nc1nc(N)nc(-c2ccccc2)n1 | 402 | 6% (inactive) | 12% (inactive) | 91.3 | 22.3% (inactive) | 102 | -0.599 (inactive) | -3.3e-05 (inactive) | 0.00335 (inactive) | 13.8% (inactive) | 13.5% (inactive) |
| CCOC(=O)c1cccc(NC(=O)CSc2nc3ccccc3c(=O)n2CC)c1 | 360 | 4.2% (inactive) | 7.7% (inactive) | 98.9 | -1.3% (inactive) | 104 | -0.465 (inactive) | 2.3e-05 (inactive) | 0.00728 (inactive) | 9.39% (inactive) | 18.3% (inactive) |
| c1ccc(-c2cn3cccnc3n2)cc1 | 746 | -0.7% (inactive) | 12.5% (inactive) | 92.7 | -66.8% (inactive) | 123 | -0.0209 (active) | -3.7e-06 (inactive) | 0.00503 (inactive) | -12.5% (inactive) | -40.2% (inactive) |
| Cc1c(NC(=O)c2cnn3c2NC(c2ccco2)CC3C(F)(F)F)c(=O)n(-c2ccccc2)n1C (stereo not drawn) | 436 | -1% (inactive) | 2.9% (inactive) | 101 | -27.3% (inactive) | 115 | -0.557 (inactive) | -2.6e-05 (inactive) | 0.00692 (inactive) | 15.2% (inactive) | 18.8% (inactive) |
| Cc1ccc(C)n1-c1ccc(N2CCOCC2)cc1 | 406 | 1% (inactive) | 14.3% (inactive) | 99.8 | -44.4% (inactive) | 111 | -0.345 (inactive) | -5.6e-05 (inactive) | 0.00513 (inactive) | 11.4% (inactive) | 8.15% (inactive) |
| O=C(c1cccs1)N1CCc2ccccc21 | 335 | -3.8% (inactive) | 5% (inactive) | 104 | -59.6% (inactive) | 111 | -0.511 (inactive) | -5e-05 (inactive) | 0.00554 (inactive) | -42% (inactive) | -100% (inactive) |
| O=C(Cn1c(=O)[nH]c2ccsc2c1=O)N1CCN(c2ccc(F)cc2)CC1 | 654 | -29.9% (inactive) | -0.5% (inactive) | 106 | -34.1% (inactive) | 121 | -0.451 (inactive) | -3e-05 (inactive) | 0.00533 (inactive) | 15.1% (inactive) | 21.3% (inactive) |
| CN(C)c1ccc(/C=C/C(O)=C2/C(=O)N(C)C3(C)CC2c2ccccc2O3)cc1 (stereo not drawn) | 356 | -0.4% (inactive) | -5.2% (inactive) | 102 | -68% (inactive) | 115 | -0.521 (inactive) | -2e-07 (inactive) | 0.0126 (active) | 1.4% (inactive) | 23.4% (inactive) |
| Cc1cc(C(=O)O)ccc1-n1c(C)ccc1C | 332 | -3.7% (inactive) | 0.1% (inactive) | 106 | -88.3% (inactive) | 118 | -0.554 (inactive) | -3.5e-05 (inactive) | 0.00607 (inactive) | 14.8% (inactive) | 20% (inactive) |
| O=C(CCN1CCN(CCO)CC1)Nc1ccc(OCc2ccccc2)cc1 | 278 | 4.8% (inactive) | -5.1% (inactive) | 98.3 | -29.4% (inactive) | 105 | -0.584 (inactive) | -2.1e-05 (inactive) | 0.00748 (inactive) | -11.3% (inactive) | 0.289% (inactive) |
| N#Cc1c(NC(=O)CSc2nnnn2C2CCCC2)sc2c1CCCC2 | 527 | -1.8% (inactive) | -3.6% (inactive) | 114 | 36.6% (inactive) | 109 | -0.392 (inactive) | 2.8e-05 (inactive) | 0.00642 (inactive) | 11% (inactive) | 26.3% (inactive) |
| Cc1oc2c(CN3CCCC3)c(O)ccc2c(=O)c1-c1ccccc1 | 243 | 3.8% (inactive) | 6.5% (inactive) | 96.3 | -46% (inactive) | 97.7 | -0.0276 (active) | 8.9e-06 (inactive) | 0.00581 (inactive) | 14% (inactive) | 24.5% (inactive) |
| Nc1sccc1C(=O)c1ccccc1 | 339 | -5.4% (inactive) | 5.8% (inactive) | 110 | -45.7% (inactive) | 129 | -0.563 (inactive) | 7.1e-06 (inactive) | 0.00467 (inactive) | -12.1% (inactive) | -9.56% (inactive) |
| CCOC(=O)C1CCCN(S(=O)(=O)c2cccs2)C1 (stereo not drawn) | 243 | 11.2% (inactive) | -5.5% (inactive) | 95.8 | -8.8% (inactive) | 95.2 | -0.479 (inactive) | 1.6e-05 (inactive) | 0.00471 (inactive) | -3.56% (inactive) | 4.98% (inactive) |
| COc1ccccc1-n1cnc(N)c1C(C)=O | 675 | -9.1% (inactive) | -12.9% (inactive) | 105 | -12.3% (inactive) | 110 | -0.586 (inactive) | -5.1e-05 (inactive) | 0.00353 (inactive) | 6.44% (inactive) | 5.79% (inactive) |
| O=S(=O)(NCCCCCNS(=O)(=O)c1ccccc1)c1ccccc1 | 468 | 4.3% (inactive) | -5% (inactive) | 104 | -56.2% (inactive) | 142 | -0.547 (inactive) | -3.3e-05 (inactive) | 0.00488 (inactive) | 20.2% (inactive) | 22.6% (inactive) |
| O=C(Cn1cccc1C(=O)c1ccccc1)NCCN1CCOCC1 | 505 | 12.5% (inactive) | -9.1% (inactive) | 114 | 25% (inactive) | 98.8 | -0.583 (inactive) | -1.2e-05 (inactive) | 0.00604 (inactive) | 0.991% (inactive) | 12.8% (inactive) |
| Cc1cc(C)c2c(n1)nn1c(N3CCN(c4ccccc4C)CC3)cc(C)nc21 | 420 | -11.8% (inactive) | -116% (inactive) | 81 | -52.8% (inactive) | 110 | -0.447 (inactive) | 1.5e-05 (inactive) | 0.00576 (inactive) | -4.5% (inactive) | -6.94% (inactive) |
| Cc1ccc(-c2cc(C(=O)NCc3ccc4c(c3)OCO4)no2)cc1 | 382 | 0.3% (inactive) | 8.6% (inactive) | 92.9 | 17% (inactive) | 101 | -0.315 (inactive) | -6.4e-05 (inactive) | 0.00532 (inactive) | -10.4% (inactive) | -26.2% (inactive) |
| COC(=O)Cc1csc(N)n1 | 743 | 10% (inactive) | 15% (inactive) | 109 | -54.5% (inactive) | 122 | -0.529 (inactive) | 2.5e-05 (inactive) | 0.00536 (inactive) | 12.4% (inactive) | 22.3% (inactive) |
| Cc1cc(NC(=O)c2cc(-c3ccco3)on2)n(-c2ccccc2)n1 | 326 | 6.8% (inactive) | 6.4% (inactive) | 105 | -56.3% (inactive) | 121 | -0.466 (inactive) | -2.4e-05 (inactive) | 0.00551 (inactive) | 17.5% (inactive) | 12.9% (inactive) |
